Measurements from different studies.
Target: Serine/threonine-protein kinase 33 (STK33, Homo sapiens, UniProt Q9BYT3)

SMILES	test	conditions	remaining binding [%]
O=C(NCC1CCOCC1)c1n[nH]cc1NC(=O)c1c(F)cccc1F	binding, competition with immobilised ligand	1 µM	79
CNC(=O)c1ccc(Nc2ncc(C(F)(F)F)c(NCc3nccnc3N(C)S(C)(=O)=O)n2)cc1	cell-free assay, competition with immobilised ligand	0.1 µM	68
C[C@H]1CCN(c2nccc(-c3cnn4ncccc34)n2)C1	binding	1 µM	100
CO[C@@H](C)c1c(Nc2ccc([C@H](N(C)C(=O)C3CCS(=O)(=O)CC3)C(F)(F)F)cc2)cnc2cc(Cl)nn12	cell-free assay, competition with immobilised ligand	1 µM	51
CCN1CCN(Cc2ccc(C(=O)Nc3ccc(C)c(Oc4ccc5c(c4)CC(=O)N5)c3)cc2C(F)(F)F)CC1	binding, competition with immobilised ligand	1 µM	100
F[C@@H]1CCN(c2nccc(-c3cnn4ncccc34)n2)C1	binding	1 µM	100
CCCCN(CCCC)C(=O)CN1C[C@@H](c2cc(OC)c3c(c2)OCO3)[C@H](C(=O)O)[C@H]1CC(C)(C)CCC	cell-free assay, competition with immobilised ligand	1 µM	100
Cc1cnc(Nc2ccc(C(=O)N3CCC(N4CCCC4)CC3)cc2)nc1-c1cc2ccccc2s1	binding, competition with immobilised ligand	1 µM	60
O=C(Nc1ccc(Oc2ccc(F)cc2)cc1)N1CCc2ncccc2[C@H]1c1ccc(F)cc1	cell-free assay, competition with immobilised ligand	1 µM	50
COc1ccnn2ncc(-c3ccnc(N(C)C)n3)c12	binding	1 µM	99
CN(c1ccnc(CNc2nc(Nc3ccc4c(c3)CC(=O)N4)ncc2C(F)(F)F)n1)S(C)(=O)=O	cell-free assay, competition with immobilised ligand	1 µM	15
COc1cnc(Nc2cccc(S(N)(=O)=O)c2)nc1N1CCN(c2ccccc2)CC1	binding, competition with immobilised ligand	1 µM	100
N[C@H]1CCN(c2nccc(-c3cnn4ncccc34)n2)C1	binding	1 µM	0
CC(=O)C1=C(C)N(c2cccc(C(F)(F)F)c2)C(=O)N[C@@H]1c1ccc(C#N)nc1	cell-free assay, competition with immobilised ligand	1 µM	91.6
CNC(=O)[C@@H]1CC[C@@H](n2c(-c3ccc4cnccc4c3)nc3ccc(C(=O)NCc4cccc(C(N)=O)c4)cc32)C1	binding, competition with immobilised ligand	1 µM	87
CN(C)c1ncc(F)c(-c2cnn3ncccc23)n1	binding	1 µM	100
FC(F)(F)Oc1cccc(-c2cnc3ccc(-c4ccncc4)nn23)c1	binding, competition with immobilised ligand	5 µM	72
O=C(NCCCN1CCOCC1)c1ccc(Nc2nccc(-c3cc4ccccc4s3)n2)cc1	binding, competition with immobilised ligand	1 µM	80
CC1=C(C#N)C(c2ccc3c(c2)c(NC(=O)c2ccccc2C)nn3C)C(C#N)=C(C)N1	cell-free assay, competition with immobilised ligand	1 µM	100
CC1CCCN1c1nccc(-c2cnn3ncccc23)n1 (centres unmarked)	binding	1 µM	100
Nc1ncc2c(n1)-c1c([nH]c3ccc(C#CC4CC4)cc13)CCCC2	binding, competition with immobilised ligand	1 µM	100
c1cnn2ncc(-c3ccnc(N4CCC45COC5)n3)c2c1	binding	1 µM	100
O=C(c1ccc(Nc2ncc(Cl)c(-c3ccc(Cl)s3)n2)cc1)N1CCC(N2CCCC2)CC1	binding, competition with immobilised ligand	1 µM	56
